TRPC6 inhibitor: mouse TRPC6 channel inhibition; B-score at 10 µM; Q61143; actives 1.1% (n = 310,000); HEK293-TRPC6, membrane potential dye, ACh-evoked depolarization; hits give low values;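 active = B-score under library mean minus 3 SD, initial fluorescence not abnormally high, positive integrated signal ratio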;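 note: B-score derived from integrated fluorescence ratio over the kinetic read; more negative B-score means stronger inhibition of depolarization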
Target sequence (Q61143 whole entry, looked up): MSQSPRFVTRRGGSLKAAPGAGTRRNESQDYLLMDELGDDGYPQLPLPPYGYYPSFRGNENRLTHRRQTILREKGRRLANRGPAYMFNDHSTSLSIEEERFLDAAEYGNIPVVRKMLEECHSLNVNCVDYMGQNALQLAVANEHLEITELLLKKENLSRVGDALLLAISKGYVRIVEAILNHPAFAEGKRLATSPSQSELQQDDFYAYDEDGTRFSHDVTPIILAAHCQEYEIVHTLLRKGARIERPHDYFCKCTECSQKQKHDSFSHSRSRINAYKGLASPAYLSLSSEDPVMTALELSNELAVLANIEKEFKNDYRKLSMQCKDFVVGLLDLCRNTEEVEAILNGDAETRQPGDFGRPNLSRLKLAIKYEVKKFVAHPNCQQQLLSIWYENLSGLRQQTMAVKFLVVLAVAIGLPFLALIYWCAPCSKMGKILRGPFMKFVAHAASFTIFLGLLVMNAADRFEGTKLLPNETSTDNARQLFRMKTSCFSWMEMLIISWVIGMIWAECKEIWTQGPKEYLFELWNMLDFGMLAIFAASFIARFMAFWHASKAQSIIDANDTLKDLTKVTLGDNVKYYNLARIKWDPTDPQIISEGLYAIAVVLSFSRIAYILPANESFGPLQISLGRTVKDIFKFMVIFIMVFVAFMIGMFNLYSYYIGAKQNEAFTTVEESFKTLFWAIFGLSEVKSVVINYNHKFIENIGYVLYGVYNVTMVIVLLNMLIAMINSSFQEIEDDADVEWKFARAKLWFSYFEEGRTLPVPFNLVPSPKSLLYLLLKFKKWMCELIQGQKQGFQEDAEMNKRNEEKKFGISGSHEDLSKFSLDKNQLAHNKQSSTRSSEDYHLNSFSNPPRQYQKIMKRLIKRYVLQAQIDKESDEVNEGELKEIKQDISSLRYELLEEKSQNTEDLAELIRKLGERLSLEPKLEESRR
TRPC4 act: activators of mouse TRPC4 channel; HEK293 TRPC4beta/mu-opioid, Fluo4 calcium fluorescence; hits give high values; B-score at 10 µM; actives 0.49% (n = 310,000); AID 2237;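 active = B-score above 5 SD of library B-scores, and initial fluorescence ratio not above library mean plus 5 SD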;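 note: positive B-score marks a calcium rise read as TRPC4 activation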
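System – HEK293 cells stably co-expressing mouse TRPC4beta and mu-opioid receptor · Signal – Fluo4 calcium-sensitive dye fluorescence, kinetic, 1 Hz baseline · Benchmarks – buffer (low) and maximal DAMGO (high) · Read-out – B score of integrated fluorescence ratio per well · Incubation – dye loading 45 min room temperature, 110 s kinetic read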
TRPC6 act: mouse TRPC6 channel activation. actives 0.13% (n = 310,000). B-score at 10 µM. HEK293-TRPC6 membrane potential dye fluorescence; hits give high values;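 active = B-score of the integrated fluorescence ratio above library mean plus 3 SD, and starting fluorescence ratio within library mean plus 5 SD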;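 note: higher score means more depolarization so channel activation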
TRPC4 block: TRPC4 (mouse) channel inhibition | HEK293 TRPC4beta/mu-opioid, DAMGO-evoked Fluo4 calcium flux; hits give low values | B-score at 10 µM | actives 0.39% (n = 300,000) | AID 2247;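 active = B-score over 3 SD under the library average, no early fluorescence shift, positive overall ratio signal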
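Material: HEK293 cells with stable TRPC4beta plus mu-opioid receptor expression; probe or stimulus: DAMGO in two steps, submaximal then maximal; technique: Fluo4 calcium fluorescence by kinetic imaging, 5 s 1 Hz baseline; measure: integrated fluorescence ratio relative to baseline, converted to per-well B score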
TRPC4 PAM: TRPC4 (mouse) allosteric potentiation; Q9QUQ5; HEK293 TRPC4beta/mu-opioid, DAMGO EC20, Fluo-4 Ca2+ flux; hits give high values; actives 0.42% (n = 310,000); B-score at 10 µM;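 active = B-score of calcium response area above 5 SD of library B-scores, with initial fluorescence ratio within 5 SD of library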
Kir21 inh: inhibitors of mouse Kir2.1 inward-rectifier potassium channel. HEK293-Kir2.1, FluxOR thallium flux fluorescence; hits give low values. B-score at 10 µM. actives 0.85% (n = 310,000). AID 1672;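 active = fluorescence ratio B-score at or below minus 3 SD of library scores, with starting-brightness B-score within 2 SD, cut at about -4.2 in these data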;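 note: channel flux triggered by added potassium and thallium sulfate stimulus; B-score of peak minus minimum fluorescence over baseline after thallium stimulus; more negative B-score means stronger Kir2.1 block with less thallium influx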
TRPC4 sel inh 2: second selectivity test of TRPC6 inhibitors: effect on mouse TRPC4 | shares compounds with TRPC6 inhibitor | HEK293 TRPC4/MOR, membrane potential dye fluorescence; channel activated by saturating DAMGO dose | inhibition, % at 10 µM | actives 42% (n = 920);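 active = compounds whose fluorescence signal differed from control wells by over 3 SD, either direction, in both duplicate plates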
TRPC4 spec: tests whether TRPC6 inhibitors also affect mouse TRPC4 | shares compounds with TRPC6 inhibitor | HEK293 TRPC4/mu-opioid, membrane potential fluorescence | activity change, negative = inhibition, % at 10 µM | actives 61% (n = 920) | AID 2777;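 active = rise or fall in signal beyond 3 SD of buffer-only wells in both replicate plates, either sign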;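 note: integrated kinetic ratio of fluorescence range over baseline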
HEK293 MPD ctr 2-1: second counter-screen for TRPC6 inhibitors: parental HEK293 cells | shares compounds with TRPC6 inhibitor | parental HEK293 membrane potential dye fluorescence; maximal acetylcholine challenge after compound addition | signal change vs control, % at 10 µM | actives 31% (n = 920);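 active = membrane potential signal moving either way by over 3 SD of the maximum-effect control, in both duplicate plates, meaning non-specific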
HEK293 MPD ctr-1: checks TRPC6 inhibitor effects in parental HEK293 cells. shares compounds with TRPC6 inhibitor. parental HEK293 membrane potential dye fluorescence. membrane potential signal change, % at 10 µM. actives 60% (n = 920);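 active = membrane potential signal shifting up or down by more than 3 SD of buffer-only wells, on both duplicate plates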
HEK293 MPD ctr-2: counter-screen for TRPC6 modulators: effect in parental HEK293 cells. shares compounds with TRPC6 inhibitor. membrane potential dye fluorescence. membrane potential signal change, % at 10 µM. actives 51% (n = 2,400). AID 488924;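 active = membrane potential signal moves up or down beyond 5 SD from buffer-only wells, on both duplicate plates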
HEK293 MPD ctr 2-2: second counter-screen for TRPC6 modulators: effect in parental HEK293 cells; shares compounds with TRPC6 inhibitor; membrane potential dye fluorescence; after compound, maximal acetylcholine stimulation; inhibition, % at 10 µM; actives 14% (n = 2,400); AID 488926;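 active = membrane potential signal drops by more than 5 SD from the mean control signal, in both duplicate plates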
TRPC4/MOR mod: selectivity of TRPC6 modulators against mouse TRPC4 | shares compounds with TRPC6 inhibitor | HEK293 TRPC4/mu-opioid, membrane potential fluorescence | percent change from control (negative = decrease, positive = increase), % at 10 µM | actives 69% (n = 2,400) | AID 488927;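 active = membrane potential signal moved up or down beyond 5 SD of buffer control wells, in both duplicate plates, actives on both sides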
TRPC4 ctr inh 2: second check of whether TRPC6 modulators also affect mouse TRPC4; shares compounds with TRPC6 inhibitor; HEK293 TRPC4/mu-opioid, membrane potential dye fluorescence; stimulated with maximal-effect DAMGO; inhibition, % at 10 µM; actives 55% (n = 2,400);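 active = drop in membrane potential signal beyond 5 SD of the control wells in both duplicate plates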;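 note: TRPC4 counter screen for TRPC6 hits run under conditions tuned for TRPC6 not TRPC4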
TRPC6 block conf: confirmation of mouse TRPC6 inhibitors. HEK293-TRPC6, membrane potential dye, ACh-evoked depolarization. shares compounds with TRPC6 inhibitor. inhibition, % at 10 µM. actives 43% (n = 3,300). AID 488960;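 active = fluorescence ratio falls more than 5 SD below the full-stimulation control mean, in both duplicate runs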;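 note: integrated fluorescence ratio of peak minus minimum over baseline after agonist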
TRPC6 act confirm: mouse TRPC6 activator confirmation; shares compounds with TRPC6 inhibitor; HEK293-TRPC6 membrane potential dye fluorescence, FDSS; activation, % at 10 µM; actives 11% (n = 2,800);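 active = ratio signal rise beyond 5 SD above unstimulated control wells' mean, seen in both duplicate runs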
Numbers stand for hits; 0 = inactive; - = no result shown. Compounds with a hit are over-represented: about 2.9% of the library has one in this group of screens.

SMILES	TRPC6 inhibitor	TRPC4 act	TRPC6 act	TRPC4 block	TRPC4 PAM	Kir21 inh	HEK293 MPD ctr-2	HEK293 MPD ctr 2-2	TRPC4/MOR mod	TRPC4 ctr inh 2	TRPC6 block conf	TRPC6 act confirm	others
CC(C)(C)Nc1nc(N)nc(Cl)n1	0	0	0	0	0	0	-	-	-	-	-	-
COc1ccc(/C=N/n2c(-c3n[nH]c4c3CCC4)n[nH]c2=S)cc1	-5.01	0	0	0	0	0	0	0	0	0	0	-
NS(=O)(=O)c1ccc(CCNC/C=C/c2ccccc2)cc1	0	0	0	0	0	0	-	-	-	-	-	-
O=S(=O)(c1ccc(NCCc2c[nH]c3ccccc23)nc1)N1CCOCC1	0	0	0	0	0	0	-	-	-	-	-	-
COc1ccc(/C=C2\COc3ccccc3C2=O)cc1OC	0	0	0	0	0	0	-	-	-	-	-	-
COc1ccc(C(=O)N2CCCC2(C#N)c2ccccc2)cc1[N+](=O)[O-] (centres undefined)	-7.6	0	0	0	0	0	-	-	-	-	0	0	TRPC4 sel inh 2=0;TRPC4 spec=0.7%;HEK293 MPD ctr 2-1=0;HEK293 MPD ctr-1=0
O=S(=O)(c1ccc(F)cc1)N1CCN=C1SCc1cccnc1	0	0	0	0	0	0	-	-	-	-	-	-
Cc1ccc(SC(=O)c2c([N+](=O)[O-])c(C)nn2C)cc1	-7.16	0	0	0	0	0	-	-	-	-	76.0%	0	TRPC4 sel inh 2=0;TRPC4 spec=0;HEK293 MPD ctr 2-1=-5.5%;HEK293 MPD ctr-1=0
CCc1nc2ccc(F)cc2c(C(=O)NC2CCCCC2C)c1C (centres undefined)	0	0	14	0	0	0	428.5%	0	86.0%	43.5%	-	171.0%
Cc1ccc(/C=c2\sc3n(c2=O)CN(c2ccc(Br)cc2)CN=3)o1	-5.6	0	0	0	0	0	0	0	0	0	0	0
Oc1c(C(Nc2ccccn2)c2ccccn2)ccc2cccnc12 (centres undefined)	-6.2	0	0	0	0	0	0	0	9.5%	0	40%	0
COc1ccc(-c2c[n+]3c(n2-c2ccccc2)SCC3)cc1	-8.24	0	0	0	0	0	-	-	-	-	62.9%	0	TRPC4 sel inh 2=0;TRPC4 spec=-11.6%;HEK293 MPD ctr 2-1=-12.0%;HEK293 MPD ctr-1=-172.5%
CCN(CC)c1ccc(CN2CCC(C(=O)NCc3ccc(C)cc3)CC2)cc1	-5.09	0	0	0	0	0	0	0	0	77.0%	57.5%	0
Brc1ccccc1OCCCN1CCCC1	0	0	0	0	0	0	-	-	-	-	-	-
N#C/C(C(N)=O)=c1/ccc2c(c1)N1C3=C(CCCC3)CC3CCCCC31N=2 (centres undefined)	-12.4	0	0	0	0	0	-262.5%	82.0%	-52.5%	94.0%	80.0%	0
COc1ccc(Cn2c(-c3ccc(C)cc3)c[n+]3ccccc23)cc1	-6.25	0	0	0	0	0	-232.0%	0	-30.5%	48.5%	46.0%	0
O=C(CCN1CCCCC1)c1ccccc1	0	0	0	0	0	0	-	-	-	-	-	-
COc1ccc(-c2csc3nc(C)nc(N4CCC(C)CC4)c23)cc1OC	-6.6	0	0	0	23	0	-	-	-	-	59%	-	TRPC4 sel inh 2=0;TRPC4 spec=3.6%;HEK293 MPD ctr 2-1=0;HEK293 MPD ctr-1=2.4%
CC(Oc1ccccc1)C(=O)Nc1cccc(NC(=O)c2ccco2)c1 (centres undefined)	0	0	0	0	0	0	-	-	-	-	-	-
Cn1c(=Nc2ccc(N3CCOCC3)cc2)ccc2ccccc21	-6	0	0	0	0	0	-76%	0	-16%	0	41%	0
CN(C)CC/C=C1/c2cc(F)ccc2Sc2ccc(Cl)cc21	-5.29	0	0	0	0	-8.48	0	0	9.5%	57.5%	0	0
Nn1cc(-c2ccccc2)nc1SCC(=O)NCCc1ccccc1	0	0	0	0	0	0	-	-	-	-	-	-
O=C1C2CSCN2C(=O)CN1CCCN1CCN(C(c2ccccc2)c2ccccc2)CC1 (centres undefined)	-5.3	0	0	0	0	0	82%	0	11%	39%	45%	-
COc1ccc(C(=O)c2coc3ccc(O)c(CN4CCCCC4)c23)cc1	-8.8	0	0	0	0	0	-	-	-	-	0	0	TRPC4 sel inh 2=40%;TRPC4 spec=0;HEK293 MPD ctr 2-1=0;HEK293 MPD ctr-1=1.5%
O=C(/C=C/NNC(=O)c1ccccc1)c1ccccc1	-6.2	0	0	0	0	0	0	0	0	0	0	0
O=C(c1ccc(OC2CCN(Cc3ccc(C(F)(F)F)cc3)CC2)cc1)N1CCCCC1	-6.3	0	0	0	0	0	126%	0	0	44%	66%	-
C=CCC(CC=C)(NC(=O)c1ccccc1C(=O)O)c1ccccc1	0	0	0	0	0	0	-	-	-	-	-	-
Cc1cc(N2CCOCC2)c2c(N)c(Br)cc(C)c2n1	-5.12	0	0	0	0	0	-301.0%	0	-57.0%	42.5%	0	0
Cc1ccn2c(=O)c(C(=O)NCCCN3CCCC3=O)c(O)nc2c1	-5.55	0	0	0	0	0	-316.5%	0	-45.0%	0	0	0
COc1ccc(C(=O)C2CCCN(Cc3cccn3-c3ccccn3)C2)cc1F (centres undefined)	-12	0	0	0	0	0	-	-	-	-	107%	0	TRPC4 sel inh 2=16%;TRPC4 spec=0;HEK293 MPD ctr 2-1=21%;HEK293 MPD ctr-1=-0.1%

From PubChem BioAssay
